The results in this text go back to PubChem BioAssay.

Experiment [1] in a line: Her2 expression decrease, cell viability multiplex – SKBR3 breast tumor cells, AlphaScreen, ATP viability, primary screen (AID 461).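 As to Her2 level: lower value means less Her2 protein in the cells.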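 As to viability: percent of carrier control wells set as 100% viability.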 As to conditions: SKBR3 Her2 protein level, 18-24 h, measured here: SKBR3 viability, ATP luminescence, at 10 µM. (In general: Alpha assays give light when donor and acceptor beads are brought close together.)
The target in experiment [2] is Receptor tyrosine-protein kinase erbB-2 (Homo sapiens) (UniProt P04626). The description is as above. As to conditions: 18-24 h, at 10 µM, stronger effect = lower value.
The nature of experiment [3]: reduced viability of SK-BR-3 breast cancer cells – cell-based, 24 h, human, pilot screen (AID 572;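 active = viability at or below 10% of carrier control in both of two separate runs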;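 also: compound exposure lasted between 18 and 24 h rather than exactly 24 h; 100% = carrier-treated control wells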). As to conditions: SK-BR-3 viability, CellTiter-Glo luminescence, at 10 µM, stronger effect = lower value. Background: In ATP-based viability assays light output follows the ATP content of the culture.
Experiment [4] is described as follows: H69AR cell proliferation blockers – human, duplicate replicates, primary screen (AID 580;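 active = viability at or under a set limit in both replicates, limit being median viability minus 3 SD, cut at about 48% in these data, passing the limit was not always enough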;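 also: 100% = mean luminescence of untreated wells and 0% = no signal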). The conditions noted are these: H69AR lung tumor cells viability, ATP luminescence, 72 h; at 10 µM; stronger effect = lower value.
Experiment [5] can be described thus: MRP1 drug-resistance reversers in H69AR cells – cell-based, doxorubicin co-treatment, pilot screen (AID 601;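 active = viability loss from added drug above about 55%, and viability with drug at most 40%, in both replicates, limit read from the data, passing the limit was not always enough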). As to conditions: CellTiter-Glo, 72 h, at 10 µM; for differential viability (reversal): stronger effect = higher value.
Experiment [6] in a line: yeast transport mutant growth inhibition pilot in 384-well plates, post-Golgi transport modulator project (AID 636; in the data active = inhibition above about 31%). As to conditions: absorbance 615 nm, about 18 h, stronger effect = higher value.
A short description of experiment [7]: growth suppression of yeast trafficking mutant, preliminary HTS, modulators of trafficking downstream of Golgi apparatus project, 1536-format plate, OD 615 nm (AID 637; in the data active = inhibition above about 30%). The conditions noted are these: yeast transport mutant growth, absorbance 615 nm, 18 h; stronger effect = higher value.
Experiment [8] in a line: HUVEC growth inhibition – cell-based, human, primary screen (AID 575;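 active = viability at or below 30% in both replicate assays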;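 also: 100% = median of untreated cell wells with 0.1% DMSO on each plate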). As to conditions: HUVEC proliferation, CellTiter-Glo luminescence, 72 h; at 10 µM; stronger effect = lower value. In outline:
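System: primary human umbilical vein endothelial cells; Quantity: 1250 endothelial cells in each well; Buffer or medium: supplemented EBM, 2% fetal bovine serum; Doses: one dose, 10 µM final, 0.1% DMSO; Incubation: 72 h compound incubation; Technique: ATP-based CellTiter-Glo luminescent read; Evaluation: percent of median DMSO-control luminescence; Controls: vehicle and MePR control wells.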

The mark [9] stands for this setting: H69AR cells + 2 uM doxorubicin, measured here: viability with 2 uM doxorubicin, stronger effect = lower value.
The mark [10] stands for this setting: H69AR cells, compound alone cytotoxicity.

Activity calls are given as the source filed them.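 The calls were made as follows, unless noted: active = Her2 level under about 52% in both replicate screens, with viability over 70% of control (limit read from the data); inconclusive = Her2 under the limit in one screen only, or viability under 70%; inactive = Her2 level above the set limit.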

Sequence of Receptor tyrosine-protein kinase erbB-2 (Homo sapiens) (P04626 whole entry, looked up): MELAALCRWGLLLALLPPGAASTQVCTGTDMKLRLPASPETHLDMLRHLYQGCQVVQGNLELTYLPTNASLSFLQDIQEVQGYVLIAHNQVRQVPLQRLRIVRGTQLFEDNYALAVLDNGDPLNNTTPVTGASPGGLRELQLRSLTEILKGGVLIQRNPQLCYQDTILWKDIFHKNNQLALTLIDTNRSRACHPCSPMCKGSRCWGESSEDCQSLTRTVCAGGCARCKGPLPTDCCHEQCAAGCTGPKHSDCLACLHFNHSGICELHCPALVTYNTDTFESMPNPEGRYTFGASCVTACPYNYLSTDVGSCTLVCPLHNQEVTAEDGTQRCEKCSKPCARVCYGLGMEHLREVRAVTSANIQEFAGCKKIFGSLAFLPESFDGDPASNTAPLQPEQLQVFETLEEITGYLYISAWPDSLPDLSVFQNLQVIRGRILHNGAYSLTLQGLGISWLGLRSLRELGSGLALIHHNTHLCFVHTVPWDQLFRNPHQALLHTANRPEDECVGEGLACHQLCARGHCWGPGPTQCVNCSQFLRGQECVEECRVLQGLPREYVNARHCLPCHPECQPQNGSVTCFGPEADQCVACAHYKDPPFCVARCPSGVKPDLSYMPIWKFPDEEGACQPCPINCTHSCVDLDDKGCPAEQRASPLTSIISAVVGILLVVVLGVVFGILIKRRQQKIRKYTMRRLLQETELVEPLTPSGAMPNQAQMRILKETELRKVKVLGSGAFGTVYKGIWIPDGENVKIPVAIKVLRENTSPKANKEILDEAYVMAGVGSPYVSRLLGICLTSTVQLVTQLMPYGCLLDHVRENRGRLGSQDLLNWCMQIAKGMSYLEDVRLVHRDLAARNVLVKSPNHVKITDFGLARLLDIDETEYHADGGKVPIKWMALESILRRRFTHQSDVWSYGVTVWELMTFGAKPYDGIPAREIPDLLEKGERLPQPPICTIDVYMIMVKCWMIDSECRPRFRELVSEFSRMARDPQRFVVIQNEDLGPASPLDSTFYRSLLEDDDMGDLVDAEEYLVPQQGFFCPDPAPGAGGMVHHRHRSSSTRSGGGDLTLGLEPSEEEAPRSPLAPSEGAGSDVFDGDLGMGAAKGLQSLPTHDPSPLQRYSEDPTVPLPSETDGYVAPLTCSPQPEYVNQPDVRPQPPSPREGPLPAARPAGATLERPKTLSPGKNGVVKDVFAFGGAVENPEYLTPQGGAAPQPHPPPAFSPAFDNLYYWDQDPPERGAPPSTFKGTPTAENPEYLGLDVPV

Take `CCOc1ccc2nc(NC(=O)CSc3nc4ccccc4c(=O)n3Cc3ccco3)sc2c1`: the viability (commonly a read-out of living cells in per cent, often relative to untreated cells) is 82.5% in experiment [1]; 82.5% (inactive) in experiment [3]; 45.2% (active) in experiment [4]; 45.4% in experiment [5] (setting [9]); 45.2% in experiment [5] (setting [10]). In addition, the Her2 level in experiment [2] is 84% (inactive). Moreover, in experiment [5] (H69AR cells + 2 uM doxorubicin), the differential viability (reversal) was -0.105% (inactive). Moreover, the inhibition (commonly the drop in the measured response relative to a control, in per cent) in experiment [6] was -5.95% (inactive); in experiment [7], -1.97% (inactive).
In the case of `O=C(CSc1n[nH]c(-c2ccco2)n1)Nc1sc2c(c1C(=O)Nc1ccccc1)CCCC2`, the viability in experiment [1] is 99.5%; in experiment [3] it was 99.5% (inactive); in experiment [4] it was 65.9% (inactive); in experiment [5] (setting [9]), 78.9%; in experiment [5] (setting [10]) it was 65.9%. In addition, the Her2 level in experiment [2] was 99% (inactive). Besides, in experiment [5] (H69AR cells + 2 uM doxorubicin), the differential viability (reversal) is -13% (inactive). For the same compound, the inhibition in experiment [6] is -4.42% (inactive); in experiment [7], -10.7% (inactive).
For `ON=C1/C(=N\O)CC2(C/C1=N/O)OCCO2`, the viability was 89% in experiment [1]; 89% (inactive) in experiment [3]; 86.9% (inactive) in experiment [4]; 87.7% in experiment [5] (setting [9]); 86.9% in experiment [5] (setting [10]). Also, the Her2 level in experiment [2] was 113% (inactive). The differential viability (reversal) in experiment [5] (H69AR cells + 2 uM doxorubicin) was -0.75% (inactive). For the same compound, the figures for the inhibition in experiment [6] and in experiment [7] were -8.27% (inactive) and -2.1% (inactive), respectively.
`O=C(Nc1ccc(S(=O)(=O)N2CCCCCC2)cc1)c1ccco1`: the viability in experiment [1] was 94.5%; in experiment [3], 94.5% (inactive); in experiment [4], 97.1% (inactive); in experiment [5] (setting [9]) it was 94.3%; in experiment [5] (setting [10]) it was 97.1%. The Her2 level in experiment [2] is 89.5% (inactive). In addition, the differential viability (reversal) in experiment [5] (H69AR cells + 2 uM doxorubicin) was 2.81% (inactive). The inhibition in experiment [6] was -1.17% (inactive); in experiment [7] it was 6.07% (inactive).
For the compound `COc1ccccc1-c1c(C)nn2c(N3CCC4(CC3)OCCO4)cc(C)nc12`, the viability in experiment [1] was 90%; in experiment [3], 90% (inactive); in experiment [8], 99.3% (inactive); in experiment [5] (setting [9]), 29.3%; in experiment [5] (setting [10]) it was 60%. In experiment [2], the Her2 level is 89% (inactive). Besides, the differential viability (reversal) in experiment [5] (H69AR cells + 2 uM doxorubicin) was 30.6% (inactive). Also, the figures for the inhibition in experiment [6] and in experiment [7] were -1.05% (inactive) and -2.42% (inactive), respectively.
On to `CO[C@H]1C=CO[C@@]2(C)Oc3c(C)c(O)c4c(O)c(c(C=NN5CCN(C)CC5)c(O)c4c3C2=O)NC(=O)C(C)=CC=C[C@H](C)[C@H](O)[C@@H](C)[C@@H](O)[C@@H](C)[C@H](OC(C)=O)[C@@H]1C`, for which the viability is 90.5% in experiment [1]; 90.5% (inactive) in experiment [3]; 88.9% (inactive) in experiment [4]; 87.3% in experiment [5] (setting [9]); 88.9% in experiment [5] (setting [10]). Besides, in experiment [2], the Her2 level was 85.5% (inactive). In addition, the differential viability (reversal) in experiment [5] (H69AR cells + 2 uM doxorubicin) was 1.53% (inactive).
Take `Nc1nc(N2CCN(C/C=C/c3ccccc3)CC2)nc2ccccc12`: the viability in experiment [1] is 80.5%; in experiment [3], 80.5% (inactive); in experiment [4], 92% (inactive); in experiment [5] (setting [9]), 86.1%; in experiment [5] (setting [10]) it was 92%. Besides, the Her2 level in experiment [2] is 98.5% (inactive). For the same compound, in experiment [5] (H69AR cells + 2 uM doxorubicin), the differential viability (reversal) was 5.93% (inactive). Also, the inhibition in experiment [6] was -5.07% (inactive); in experiment [7] it was -2.13% (inactive).
`CCCNC(=O)c1c(N)n(-c2cc(OC)cc(OC)c2)c2nc3ccccc3nc12`: the viability in experiment [1] was 89%; in experiment [3], 89% (inactive); in experiment [8], 38.6% (inactive); in experiment [5] (setting [9]) it was 66.7%; in experiment [5] (setting [10]), 57.6%. In addition, the Her2 level in experiment [2] is 73.5% (inactive). In experiment [5] (H69AR cells + 2 uM doxorubicin), the differential viability (reversal) was -9.04% (inactive). For the same compound, the values for the inhibition in experiment [6] and in experiment [7] were -3.87% (inactive) and 2.3% (inactive), respectively.
Consider `C=CCn1c(COc2ccc(Cl)cc2)nnc1SCC(=O)N1CC(=O)Nc2ccccc21`, for which the viability in experiment [1] was 92%; in experiment [3], 92% (inactive); in experiment [8] it was 65.5% (inactive); in experiment [5] (setting [9]) it was 73.5%; in experiment [5] (setting [10]), 62.7%. The Her2 level in experiment [2] was 76.5% (inactive). Further, the differential viability (reversal) in experiment [5] (H69AR cells + 2 uM doxorubicin) is -10.9% (inactive). Also, the inhibition in experiment [6] is -5.2% (inactive); in experiment [7], -3.02% (inactive).
As for `CCn1c(SCc2nc(-c3cccs3)no2)nnc1-c1c[nH]c2ccccc12`, the viability in experiment [1] is 99%; in experiment [3] it was 99% (inactive); in experiment [4], 78.8% (inactive); in experiment [5] (setting [9]), 74.4%; in experiment [5] (setting [10]), 78.8%. Also, the Her2 level in experiment [2] was 65.5% (inactive). Besides, the differential viability (reversal) in experiment [5] (H69AR cells + 2 uM doxorubicin) is 4.39% (inactive). The inhibition in experiment [6] is -5.26% (inactive); in experiment [7], -5.67% (inactive).
As for `Cc1ccc2c(c1)-c1c(cnn1CC(=O)Nc1ccccc1N1CCN(C)CC1)CO2`, the viability is 93.5% in experiment [1]; 93.5% (inactive) in experiment [3]; 85.2% (inactive) in experiment [4]; 80.9% in experiment [5] (setting [9]); 85.2% in experiment [5] (setting [10]). The Her2 level in experiment [2] was 84% (inactive). For the same compound, in experiment [5] (H69AR cells + 2 uM doxorubicin), the differential viability (reversal) was 4.26% (inactive). Besides, the inhibition in experiment [6] was -1.2% (inactive); in experiment [7], -3.28% (inactive).
For `Cn1c(-c2ccc(C(C)(C)C)cc2)n[nH]c1=S`, the viability was 106% in experiment [1]; 106% (inactive) in experiment [3]; 82.1% (inactive) in experiment [4]; 80.4% in experiment [5] (setting [9]); 82.1% in experiment [5] (setting [10]). Moreover, in experiment [2], the Her2 level was 106% (inactive). The differential viability (reversal) in experiment [5] (H69AR cells + 2 uM doxorubicin) is 1.74% (inactive). The inhibition is -4.68% (inactive) in experiment [6] and -2.13% (inactive) in experiment [7].
Turning to `CC(C)C(=O)Nc1ccc(C(=O)NCc2cccnc2)cc1`, the viability is 107% in experiment [1]; 107% (inactive) in experiment [3]; 118% (inactive) in experiment [8]; 72.5% in experiment [5] (setting [9]); 10.8% in experiment [5] (setting [10]). Moreover, in experiment [2], the Her2 level is 108% (inactive). In addition, in experiment [5] (H69AR cells + 2 uM doxorubicin), the differential viability (reversal) is -61.7% (inactive). Further, the inhibition in experiment [6] is 4.42% (inactive); in experiment [7], -7.14% (inactive).
Consider `N#C/C(C(=O)NCc1ccco1)=C1/SC(Cc2ccc(F)cc2)C(=O)N1c1ccccc1` (stereo unspecified), for which the viability in experiment [1] is 112%; in experiment [3], 112% (inactive); in experiment [8], 88.3% (inactive); in experiment [5] (setting [9]) it was 58.3%; in experiment [5] (setting [10]) it was 48%. In experiment [2], the Her2 level was 84% (inactive). For the same compound, the differential viability (reversal) in experiment [5] (H69AR cells + 2 uM doxorubicin) was -10.3% (inactive). Moreover, the inhibition in experiment [6] was -3.68% (inactive); in experiment [7], -1.64% (inactive).
With `COc1cccc(C(=O)Nc2c(C(N)=O)oc3ccccc23)c1`, the viability in experiment [1] is 86.5%; in experiment [3], 86.5% (inactive); in experiment [8] it was 65.9% (inactive); in experiment [5] (setting [9]), 62.4%; in experiment [5] (setting [10]) it was 48.7%. The Her2 level in experiment [2] is 69% (inactive). Moreover, the differential viability (reversal) in experiment [5] (H69AR cells + 2 uM doxorubicin) was -13.6% (inactive). In addition, the inhibition in experiment [6] is -5.33% (inactive); in experiment [7], 3% (inactive).
As to `CSc1nc(N2CCOCC2)c2c(c1C#N)CCCCC2`, the viability in experiment [1] is 112%; in experiment [3], 112% (inactive); in experiment [4] it was 86.8% (inactive); in experiment [5] (setting [9]) it was 73.9%; in experiment [5] (setting [10]), 86.8%. The Her2 level in experiment [2] is 96% (inactive). The differential viability (reversal) in experiment [5] (H69AR cells + 2 uM doxorubicin) is 12.9% (inactive). Besides, the inhibition in experiment [6] was 0.79% (inactive); in experiment [7], 17.9% (inactive).
`CCOC(=O)c1sc(NC(=O)c2c(C)nn(Cc3ccccc3)c2C)cc1C`: the viability is 82.5% in experiment [1]; 82.5% (inactive) in experiment [3]; 44.6% (inactive) in experiment [8]; 46.8% in experiment [5] (setting [9]); 38.1% in experiment [5] (setting [10]). Besides, the Her2 level in experiment [2] is 90.5% (inactive). The differential viability (reversal) in experiment [5] (H69AR cells + 2 uM doxorubicin) is -8.76% (inactive). The inhibition in experiment [6] was -10% (inactive); in experiment [7], -4.92% (inactive).
